In experiment [1] the target is Melanocyte-stimulating hormone receptor (Homo sapiens, UniProt Q01726). The experiment can be described thus: Binding affinity towards Melanocortin 1 receptor using [125I]NDP-MSH. In outline:
(§1)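 Human MC1, MC3, MC4 or MC5 receptor expressed in Sf9 cells by recombinant virus infection for 72 h; membranes prepared from these cells. Membranes (10 µg protein/100 µL) incubated with [125I]NDP-MSH and competing unlabeled ligand in 20 mM K-Hepes pH 7.4, 5 mM NaCl, 1 mM CaCl2, 0.5 mM MgCl2, 0.5 mg/mL BSA for 3 h at 25 °C. Ended by filtration through glass-fiber filters. Nonspecific binding set with 3 µM NDP-MSH.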

Experiment [2] has as its target Melanocortin receptor 3 (Homo sapiens, UniProt P41968). The experiment can be described thus: Binding affinity towards Melanocortin 3 receptor using [125I]NDP-MSH. The gist of the method:
as §1

Experiment [3] has as its target Melanocortin receptor 4 (Homo sapiens, UniProt P32245). The experiment can be described thus: Binding affinity towards Melanocortin 4 receptor using [125I]NDP-MSH. In outline:
as §1

Experiment [4] concerns the target Melanocortin receptor 5 (Homo sapiens, UniProt P33032). As to the kind of experiment: Binding affinity towards Melanocortin 5 receptor using [125I]NDP-MSH. In outline: as §1

Melanocyte-stimulating hormone receptor, sequence (Q01726 whole entry): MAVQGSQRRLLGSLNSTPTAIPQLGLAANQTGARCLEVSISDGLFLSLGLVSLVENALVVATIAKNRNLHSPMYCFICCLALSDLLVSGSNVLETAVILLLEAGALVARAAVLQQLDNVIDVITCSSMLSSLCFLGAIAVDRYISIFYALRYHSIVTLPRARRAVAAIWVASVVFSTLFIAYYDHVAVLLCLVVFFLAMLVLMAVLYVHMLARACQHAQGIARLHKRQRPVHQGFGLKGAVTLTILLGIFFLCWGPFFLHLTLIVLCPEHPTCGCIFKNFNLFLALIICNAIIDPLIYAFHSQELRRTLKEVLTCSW
Melanocortin receptor 3, sequence (P41968 whole entry): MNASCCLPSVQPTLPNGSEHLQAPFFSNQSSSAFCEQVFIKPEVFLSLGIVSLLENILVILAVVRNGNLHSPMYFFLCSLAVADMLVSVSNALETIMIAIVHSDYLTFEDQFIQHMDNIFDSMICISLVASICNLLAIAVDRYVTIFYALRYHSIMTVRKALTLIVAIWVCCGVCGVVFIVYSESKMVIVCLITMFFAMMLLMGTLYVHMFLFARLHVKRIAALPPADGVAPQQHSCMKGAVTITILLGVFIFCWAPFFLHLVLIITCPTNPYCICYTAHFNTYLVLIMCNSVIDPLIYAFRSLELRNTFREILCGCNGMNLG
Melanocortin receptor 5, sequence (P33032 whole entry): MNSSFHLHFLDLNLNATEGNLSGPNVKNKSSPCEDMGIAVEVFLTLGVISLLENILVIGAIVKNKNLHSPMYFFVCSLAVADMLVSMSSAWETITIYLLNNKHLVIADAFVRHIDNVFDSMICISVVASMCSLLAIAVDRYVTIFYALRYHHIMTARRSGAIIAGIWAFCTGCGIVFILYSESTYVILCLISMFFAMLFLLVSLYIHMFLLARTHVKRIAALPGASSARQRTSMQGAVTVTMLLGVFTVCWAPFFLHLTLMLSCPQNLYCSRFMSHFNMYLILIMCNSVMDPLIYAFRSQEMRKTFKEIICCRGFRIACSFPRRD
Melanocortin receptor 4, sequence (P32245 whole entry): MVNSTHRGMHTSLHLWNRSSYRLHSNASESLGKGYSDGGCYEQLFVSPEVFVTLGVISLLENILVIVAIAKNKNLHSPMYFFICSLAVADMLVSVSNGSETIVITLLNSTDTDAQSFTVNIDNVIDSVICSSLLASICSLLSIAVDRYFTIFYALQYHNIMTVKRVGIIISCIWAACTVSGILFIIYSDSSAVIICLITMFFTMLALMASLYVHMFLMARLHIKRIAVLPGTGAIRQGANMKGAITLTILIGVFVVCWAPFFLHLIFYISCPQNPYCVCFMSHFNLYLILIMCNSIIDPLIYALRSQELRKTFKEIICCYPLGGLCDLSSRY

Usually Ki stands for the equilibrium dissociation constant of an inhibitor or competing ligand from its target. Higher therefore signals weaker binding. With `O=C(N[C@H](Cc1ccc(Cl)cc1)C(=O)N1CC[N+]([O-])(c2ccccc2)CC1)C1Cc2ccccc2CN1` (stereo partly specified), the Ki was found to be 36 µM in experiment [1], 35 µM in experiment [2], 169 µM in experiment [3] and 94 µM in experiment [4].

For `O=C(N[C@H](Cc1ccc(Cl)cc1)C(=O)N1CCN(C2(Cn3cncn3)CCCC2)CC1)C1Cc2ccccc2CN1` (stereo partly specified), the Ki came to 0.53 µM in experiment [1], 8.8 µM in experiment [2], 1.5 µM in experiment [3] and 18 µM in experiment [4].

On to `O=C(N[C@H](Cc1ccc(Cl)cc1)C(=O)N1CCN([C@@H]2CCCC[C@H]2n2cncn2)CC1)C1Cc2ccccc2CN1` (stereo partly specified), for which the inhibitory constant (Ki) in experiment [1] came to 2 µM; in experiment [2], 4.4 µM; in experiment [4], 9.8 µM.

For `O=C(N[C@H](Cc1ccc(Cl)cc1)C(=O)N1CCN(C2CCCCC2)CC1)C1Cc2ccccc2CN1` (stereo partly specified), the Ki in experiment [1] came out at 11 µM; in experiment [2] it was 6.8 µM; in experiment [3], 1.4 µM; in experiment [4], 8.2 µM.

`O=C(N[C@H](Cc1ccc(Cl)cc1)C(=O)N1CCC(Cn2cncn2)(C2CCCCC2)CC1)[C@H]1Cc2ccccc2CN1` registered a Ki in experiment [4] of 5 µM.

For the compound `O=C(N[C@H](Cc1ccc(Cl)cc1)C(=O)N1CCN(C2CCCCC2Cn2cncn2)CC1)C1Cc2ccccc2CN1` (stereo partly specified), the Ki was determined as 2 µM in experiment [1], 5.2 µM in experiment [2], 0.39 µM in experiment [3] and 16 µM in experiment [4].

`O=C(N[C@H](Cc1ccc(Cl)cc1)C(=O)N1CC[N+]([O-])(C2CCCCC2)CC1)C1Cc2ccccc2CN1` (stereo partly specified): the Ki in experiment [1] was determined as 152 µM; in experiment [2] it was 114 µM; in experiment [3] it was 57 µM; in experiment [4], 102 µM.

As to `O=C(N[C@H](Cc1ccc(Cl)cc1)C(=O)N1CCN([C@H]2CCCC[C@@H]2n2cncn2)CC1)C1Cc2ccccc2CN1` (stereo partly specified), the Ki in experiment [1] amounted to 2.2 µM; in experiment [2], 6.5 µM; in experiment [3] it was 0.86 µM; in experiment [4], 17 µM.

For `O=C(N[C@H](Cc1ccc(Cl)cc1)C(=O)N1CCN(c2ccccc2)CC1)C1Cc2ccccc2CN1` (stereo partly specified), the inhibition constant Ki in experiment [1] was 13 µM; in experiment [2], 15 µM; in experiment [3], 30 µM; in experiment [4], 17 µM.

For the compound `O=C(N[C@H](Cc1ccc(Cl)cc1)C(=O)N1CCN(C2(Cn3cncn3)CCCCC2)CC1)C1Cc2ccccc2CN1` (stereo partly specified), the inhibitory constant (Ki) in experiment [1] was determined as 3.2 µM; in experiment [2], 5.6 µM; in experiment [3] it was 1 µM; in experiment [4] it was 14 µM.

The values are drawn from ChEMBL document CHEMBL1137213, “New substituted piperazines as ligands for melanocortin receptors. Correlation to the X-ray structure of "THIQ"” (J Med Chem, 2004).
